Results published in ChEMBL document CHEMBL2406970, “Synthesis and bioevaluation of a series of α-pyrone derivatives as potent activators of Nrf2/ARE pathway (part I)” (Eur J Med Chem, 2013).
Calls of active or inactive are those of the source. The calls are words filed in the database; no cut-off is given here.

Legend:
[1] = tested on: HCT-116; test: Cytotoxicity against human HCT116 cells by MTT assay; format: functional, cell-based
In short: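 HCT116 cells were cultured in McCoy's 5A with 10% FBS and exposed to a range of compound concentrations. MTT was added for 4 h, the solution removed and DMSO added. OD was read at 570 nm, and inhibition calculated as [1 − (OD_test − OD_blank)/(OD_control − OD_blank)] × 100%.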

[2] = molecular target: T1, Keap1/Nrf2 (Homo sapiens) (UniProt Q16236+Q14145); test: Induction of Nrf2/Keap1 in human HCT116 cells assessed as induction of ARE activity at 20 uM after 12 hrs by luciferase reporter gene assay relative to control; format: cell-based; conditions: HCT-116
[3] = molecular target: T1, Keap1/Nrf2 (Homo sapiens); test: Induction of Nrf2/Keap1 in human HepG2-ARE-C8 cells assessed as induction of ARE activity at 50 uM after 12 hrs by luciferase reporter gene assay relative to control
[4] = molecular target: T2, Nuclear factor erythroid 2-related factor 2 (Homo sapiens) (UniProt Q16236); test: Activation of NRF2 in human HCT116 cells assessed as expression of ERK1/2 at 20 uM up to 24 hrs by Western blot analysis; format: cell-based; conditions: HCT-116
T2 sequence (whole entry): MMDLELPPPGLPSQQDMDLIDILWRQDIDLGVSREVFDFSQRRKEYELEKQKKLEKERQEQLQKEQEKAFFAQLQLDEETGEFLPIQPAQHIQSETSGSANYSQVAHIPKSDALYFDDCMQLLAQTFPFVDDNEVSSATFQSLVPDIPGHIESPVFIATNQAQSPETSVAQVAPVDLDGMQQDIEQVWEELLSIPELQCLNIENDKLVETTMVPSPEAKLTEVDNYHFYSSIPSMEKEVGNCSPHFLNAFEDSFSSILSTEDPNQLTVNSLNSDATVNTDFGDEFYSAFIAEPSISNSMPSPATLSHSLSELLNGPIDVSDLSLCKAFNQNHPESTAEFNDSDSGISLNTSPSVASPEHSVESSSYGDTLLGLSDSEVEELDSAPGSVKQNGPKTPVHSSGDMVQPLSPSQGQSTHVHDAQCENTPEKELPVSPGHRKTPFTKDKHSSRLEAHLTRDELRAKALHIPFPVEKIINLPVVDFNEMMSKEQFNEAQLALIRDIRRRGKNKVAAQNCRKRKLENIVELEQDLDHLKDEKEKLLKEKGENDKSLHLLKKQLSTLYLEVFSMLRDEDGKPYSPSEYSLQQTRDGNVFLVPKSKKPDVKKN

[5] = molecular target: T2, Nuclear factor erythroid 2-related factor 2 (Homo sapiens); test: Activation of NRF2 in human HCT116 cells assessed as ERK1/2 phosphorylation at 20 uM after 30 mins to 1 hr by Western blot analysis; format: cell-based; conditions: HCT-116
[6] = molecular target: T1, Keap1/Nrf2 (Homo sapiens); test: Induction of Nrf2/Keap1 in human HCT116 cells assessed as induction of ARE activity at 20 uM after 12 hrs by luciferase reporter gene assay in presence of MEK1/2 inhibitor PD98059; format: cell-based; conditions: HCT-116
[7] = tested on: HCT-116; test: Induction of HO-1 expression in human HCT116 cells at 20 uM after 8 hrs by Western blot analysis; format: functional, cell-based
[8] = tested on: HCT-116; test: Induction of nuclear translocation of Nrf2 in human HCT116 cells at 20 uM after 1 hr by Western blot analysis; format: functional, cell-based
[9] = tested on: HCT-116; test: Induction of Nrf2 expression in human HCT116 cells at 20 uM up to 24 hrs by Western blot analysis in presence of MEK1/2 inhibitor PD98059; format: functional, cell-based
[10] = tested on: HCT-116; test: Induction of nuclear translocation of Nrf2 in human HCT116 cells at 20 uM after 1 to 2 hrs by immunofluorescence staining in presence of MEK1/2 inhibitor PD98059
[11] = tested on: HCT-116; test: Induction of NQO-1 expression in human HCT116 cells at 20 uM up to 24 hrs by Western blot analysis in presence of MEK1/2 inhibitor PD98059; format: functional, cell-based
[12] = tested on: HCT-116; test: Induction of nuclear translocation of Nrf2 in human HCT116 cells at 20 uM after 24 hrs by Western blot analysis; format: functional, cell-based
[13] = tested on: HCT-116; test: Induction of Nrf2 expression in human HCT116 cells at 20 uM after 2 hrs by Western blot analysis; format: functional, cell-based
[14] = molecular target: T2, Nuclear factor erythroid 2-related factor 2 (Homo sapiens); test: Activation of NRF2 in human HCT116 cells assessed as ERK1/2 phosphorylation at 20 uM after 30 mins to 1 hr by Western blot analysis in presence of MEK1/2 inhibitor PD98059; format: cell-based; conditions: HCT-116
[15] = molecular target: T1, Keap1/Nrf2 (Homo sapiens); test: Induction of Nrf2/Keap1 in human HCT116 cells assessed as induction of ARE activity after 12 hrs by luciferase reporter gene assay; format: cell-based; conditions: HCT-116
[16] = tested on: HCT-116; test: Induction of NQO-1 expression in human HCT116 cells at 20 uM after 24 hrs by Western blot analysis; format: functional, cell-based
[17] = tested on: HCT-116; test: Induction of HO-1 expression in human HCT116 cells at 20 uM up to 24 hrs by Western blot analysis in presence of MEK1/2 inhibitor PD98059; format: functional, cell-based
[18] = molecular target: T1, Keap1/Nrf2 (Homo sapiens); test: Induction of Nrf2/Keap1 in human HCT116 cells assessed as induction of ARE activity at 80 uM after 12 hrs by luciferase reporter gene assay relative to control; format: cell-based; conditions: HCT-116

T1 sequence (Q14145 whole entry, looked up, one chain of several): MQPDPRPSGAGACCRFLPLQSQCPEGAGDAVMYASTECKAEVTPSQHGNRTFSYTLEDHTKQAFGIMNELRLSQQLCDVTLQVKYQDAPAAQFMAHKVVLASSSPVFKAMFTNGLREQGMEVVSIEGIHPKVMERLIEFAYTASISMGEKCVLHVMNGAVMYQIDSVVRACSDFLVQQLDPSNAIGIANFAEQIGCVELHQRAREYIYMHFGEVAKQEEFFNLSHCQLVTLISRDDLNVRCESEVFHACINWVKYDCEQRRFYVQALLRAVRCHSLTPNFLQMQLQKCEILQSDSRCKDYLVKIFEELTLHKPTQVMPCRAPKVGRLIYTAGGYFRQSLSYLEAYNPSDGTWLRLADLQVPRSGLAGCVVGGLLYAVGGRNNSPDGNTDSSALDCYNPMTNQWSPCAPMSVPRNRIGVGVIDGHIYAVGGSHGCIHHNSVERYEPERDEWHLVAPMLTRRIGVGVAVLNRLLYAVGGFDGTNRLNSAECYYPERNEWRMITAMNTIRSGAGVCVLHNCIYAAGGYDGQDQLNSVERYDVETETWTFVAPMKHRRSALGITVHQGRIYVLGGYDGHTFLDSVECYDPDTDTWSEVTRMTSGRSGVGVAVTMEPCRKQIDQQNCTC

Compound	fold change (FC) [2]	fold change (FC) [3]	IC50 [1]	other results
Cc1cc(O)c(C(=O)/C=C/c2ccc(F)cc2F)c(=O)o1	6.93	6.98	80.3 µM	–
Cc1cc(O)c(C(=O)/C=C/c2ccccc2F)c(=O)o1	7.08	3.04	> 100 µM	Activity [4]: inactive; Activity [5]: Active; Activity [6]: inactive; Activity [7]: Active; Activity [8]: Active; Activity [9]: inactive; Activity [10]: inactive; Activity [11]: inactive; Activity [12]: inactive; Activity [13]: Active; Activity [14]: inactive; Activity [15]: Dose-dependent effect; Activity [16]: Active; Activity [17]: inactive
Cc1cc(O)c(C(=O)/C=C/c2ccccc2Cl)c(=O)o1	5.08	0.95	> 100 µM	–
Cc1cc(O)c(C(=O)/C=C/c2ccccc2[N+](=O)[O-])c(=O)o1	2.74	0.65	> 100 µM	–
Cc1cc(O)c(C(=O)/C=C/c2ccc(Cl)cc2Cl)c(=O)o1	5.49	3.27	88.7 µM	–
Cc1cc(O)c(C(=O)/C=C/c2ccco2)c(=O)o1	3.8	5.48	> 100 µM	–
Cc1cc(O)c(C(=O)/C=C/c2ccc[nH]2)c(=O)o1	1.66	3.58	> 100 µM	–
COc1ccc(/C=C/C(=O)c2c(O)cc(C)oc2=O)c(OC)c1	8.21	6.81	> 100 µM	–
COc1cc(/C=C/C(=O)c2c(O)cc(C)oc2=O)cc(OC)c1OC	8.58	5.25	> 100 µM	–
Cc1cc(O)c(C(=O)/C=C/c2cccs2)c(=O)o1	4.53	5.96	> 100 µM	–
CC(C)(C)c1cc(O)ccc1O [E319]	–	–	> 100 µM	fold change (FC) [18]: 5.08
Cc1cc(O)c(C(=O)/C=C/c2ccccc2C(F)(F)F)c(=O)o1	4.27	2.55	> 100 µM	–

Further lines, with some results ahead:

fold change (FC) [2]	fold change (FC) [3]	Compound	IC50 [1]	other results
6.97	6.28	Cc1cc(O)c(C(=O)/C=C/c2ccc(Cl)cc2)c(=O)o1	87.4 µM	–
4.77	2.48	Cc1cc(O)c(C(=O)/C=C/c2ccc([N+](=O)[O-])cc2)c(=O)o1	65 µM	–
5.67	3.6	Cc1cc(O)c(C(=O)/C=C/c2ccc(-c3ccccc3)cc2)c(=O)o1	> 100 µM	–
4.55	8.09	Cc1cc(O)c(C(=O)/C=C/c2ccc(N(C)C)cc2)c(=O)o1	> 100 µM	–
3.68	2.07	Cc1cc(O)c(C(=O)/C=C/c2ccc(C#N)cc2)c(=O)o1	66 µM	–
6.46	4.51	Cc1cc(O)c(C(=O)/C=C/c2cccc(Cl)c2)c(=O)o1	66.3 µM	–
6.33	5.79	Cc1cc(O)c(C(=O)/C=C/c2ccc(F)cc2)c(=O)o1	> 100 µM	–
1.37	2.17	Cc1cc(O)c(C(=O)/C=C/c2ccc3ccccc3c2)c(=O)o1	> 100 µM	–
6.48	7.37	COc1ccc(/C=C/C(=O)c2c(O)cc(C)oc2=O)cc1	> 100 µM	–
7.04	3.46	Cc1cc(O)c(C(=O)/C=C/c2cccc(F)c2)c(=O)o1	81.2 µM	–
8	1.2	Cc1cc(O)c(C(=O)/C=C/c2ccc(Cl)c(Cl)c2)c(=O)o1	> 100 µM	–
4.66	5.5	CCOc1ccc(/C=C/C(=O)c2c(O)cc(C)oc2=O)cc1	> 100 µM	–
5.86	2.08	COc1ccccc1/C=C/C(=O)c1c(O)cc(C)oc1=O	> 100 µM	–
9.65	3.68	Cc1cc(O)c(C(=O)/C=C/c2ccc(F)c(F)c2)c(=O)o1	74.9 µM	–
4.21	6.84	Cc1cc(O)c(C(=O)/C=C/c2ccccc2)c(=O)o1	> 100 µM	–
